Columns and labels:
[1] = molecular target: T1, Protein mono-ADP-ribosyltransferase PARP10 (Homo sapiens) (UniProt Q53GL7); test: (§1) Inhibition of N-terminal FLAG-tagged and C-terminal strep-tagged human PARP10 (805 to 1025 residues) expressed in baculovirus infected Sf9 cells assessed as reduction in NAD+-dependent ADP ribosylation using histone as substrate at 1 uM incubated for 1 hr in presence of biotinylated NAD+ and activated DNA by chemiluminescence based microplate reader assay
T1 sequence (whole entry): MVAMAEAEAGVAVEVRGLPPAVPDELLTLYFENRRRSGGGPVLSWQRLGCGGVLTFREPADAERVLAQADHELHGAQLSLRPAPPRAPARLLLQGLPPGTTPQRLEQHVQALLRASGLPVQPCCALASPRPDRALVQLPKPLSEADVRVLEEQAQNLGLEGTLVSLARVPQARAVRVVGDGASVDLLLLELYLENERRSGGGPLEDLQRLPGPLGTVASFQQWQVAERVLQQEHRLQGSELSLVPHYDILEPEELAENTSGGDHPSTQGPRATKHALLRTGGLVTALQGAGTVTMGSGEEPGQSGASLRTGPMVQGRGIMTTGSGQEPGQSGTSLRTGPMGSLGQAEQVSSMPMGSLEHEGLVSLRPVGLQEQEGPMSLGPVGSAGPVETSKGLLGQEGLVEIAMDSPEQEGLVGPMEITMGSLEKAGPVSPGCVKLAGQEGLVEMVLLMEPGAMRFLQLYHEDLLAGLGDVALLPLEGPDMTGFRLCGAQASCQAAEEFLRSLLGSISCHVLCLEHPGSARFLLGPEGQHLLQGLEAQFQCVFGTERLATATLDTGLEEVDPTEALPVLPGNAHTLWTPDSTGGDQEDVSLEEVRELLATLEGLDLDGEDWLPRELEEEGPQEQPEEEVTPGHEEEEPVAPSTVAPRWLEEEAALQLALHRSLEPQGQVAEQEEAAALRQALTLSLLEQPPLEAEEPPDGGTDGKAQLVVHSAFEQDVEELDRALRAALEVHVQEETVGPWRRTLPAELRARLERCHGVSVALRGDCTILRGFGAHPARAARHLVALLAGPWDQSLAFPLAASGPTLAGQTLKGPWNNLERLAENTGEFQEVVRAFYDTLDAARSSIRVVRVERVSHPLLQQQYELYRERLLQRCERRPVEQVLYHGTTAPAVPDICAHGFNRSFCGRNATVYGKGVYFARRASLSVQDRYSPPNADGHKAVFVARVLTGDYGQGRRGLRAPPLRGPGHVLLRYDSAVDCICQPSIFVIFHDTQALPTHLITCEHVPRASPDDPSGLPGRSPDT

[2] = molecular target: T1, Protein mono-ADP-ribosyltransferase PARP10 (Homo sapiens); test: as §1, with “at 10” for “at 1”, “assay relative to control” for “assay”
[3] = molecular target: Protein mono-ADP-ribosyltransferase PARP14 (Homo sapiens) (UniProt Q460N5); test: as §1, with “His-GST tagged” for “FLAG-tagged and C-terminal strep-tagged”, “PARP14 (1470” for “PARP10 (805”, “1801” for “1025”, “assay relative to control” for “assay”
[4] = molecular target: Protein mono-ADP-ribosyltransferase PARP14 (Homo sapiens) (UniProt Q460N5); test: Inhibition of N-terminal His-GST tagged human PARP14 (1470 to 1801 residues) expressed in baculovirus infected Sf9 cells assessed as reduction in NAD+-dependent ADP ribosylation using histone as substrate at 10 uM incubated for 1 hr in presence of biotinylated NAD+ and activated DNA by chemiluminescence based microplate reader assay relative to control
[5] = molecular target: T2, Protein mono-ADP-ribosyltransferase PARP10 (Homo sapiens, UniProt Q53GL7); test: as §1, with “substrate” for “substrate at 1 uM”
T2 sequence (Q53GL7 whole entry): T1 sequence (whole entry)
In short: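 The IC50 was derived from a concentration-dependent inhibition curve for PARP10 in the histone ADP-ribosylation assay.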

Chain of Protein mono-ADP-ribosyltransferase PARP14 (Homo sapiens) (Q460N5 whole entry, the tested form may be a part): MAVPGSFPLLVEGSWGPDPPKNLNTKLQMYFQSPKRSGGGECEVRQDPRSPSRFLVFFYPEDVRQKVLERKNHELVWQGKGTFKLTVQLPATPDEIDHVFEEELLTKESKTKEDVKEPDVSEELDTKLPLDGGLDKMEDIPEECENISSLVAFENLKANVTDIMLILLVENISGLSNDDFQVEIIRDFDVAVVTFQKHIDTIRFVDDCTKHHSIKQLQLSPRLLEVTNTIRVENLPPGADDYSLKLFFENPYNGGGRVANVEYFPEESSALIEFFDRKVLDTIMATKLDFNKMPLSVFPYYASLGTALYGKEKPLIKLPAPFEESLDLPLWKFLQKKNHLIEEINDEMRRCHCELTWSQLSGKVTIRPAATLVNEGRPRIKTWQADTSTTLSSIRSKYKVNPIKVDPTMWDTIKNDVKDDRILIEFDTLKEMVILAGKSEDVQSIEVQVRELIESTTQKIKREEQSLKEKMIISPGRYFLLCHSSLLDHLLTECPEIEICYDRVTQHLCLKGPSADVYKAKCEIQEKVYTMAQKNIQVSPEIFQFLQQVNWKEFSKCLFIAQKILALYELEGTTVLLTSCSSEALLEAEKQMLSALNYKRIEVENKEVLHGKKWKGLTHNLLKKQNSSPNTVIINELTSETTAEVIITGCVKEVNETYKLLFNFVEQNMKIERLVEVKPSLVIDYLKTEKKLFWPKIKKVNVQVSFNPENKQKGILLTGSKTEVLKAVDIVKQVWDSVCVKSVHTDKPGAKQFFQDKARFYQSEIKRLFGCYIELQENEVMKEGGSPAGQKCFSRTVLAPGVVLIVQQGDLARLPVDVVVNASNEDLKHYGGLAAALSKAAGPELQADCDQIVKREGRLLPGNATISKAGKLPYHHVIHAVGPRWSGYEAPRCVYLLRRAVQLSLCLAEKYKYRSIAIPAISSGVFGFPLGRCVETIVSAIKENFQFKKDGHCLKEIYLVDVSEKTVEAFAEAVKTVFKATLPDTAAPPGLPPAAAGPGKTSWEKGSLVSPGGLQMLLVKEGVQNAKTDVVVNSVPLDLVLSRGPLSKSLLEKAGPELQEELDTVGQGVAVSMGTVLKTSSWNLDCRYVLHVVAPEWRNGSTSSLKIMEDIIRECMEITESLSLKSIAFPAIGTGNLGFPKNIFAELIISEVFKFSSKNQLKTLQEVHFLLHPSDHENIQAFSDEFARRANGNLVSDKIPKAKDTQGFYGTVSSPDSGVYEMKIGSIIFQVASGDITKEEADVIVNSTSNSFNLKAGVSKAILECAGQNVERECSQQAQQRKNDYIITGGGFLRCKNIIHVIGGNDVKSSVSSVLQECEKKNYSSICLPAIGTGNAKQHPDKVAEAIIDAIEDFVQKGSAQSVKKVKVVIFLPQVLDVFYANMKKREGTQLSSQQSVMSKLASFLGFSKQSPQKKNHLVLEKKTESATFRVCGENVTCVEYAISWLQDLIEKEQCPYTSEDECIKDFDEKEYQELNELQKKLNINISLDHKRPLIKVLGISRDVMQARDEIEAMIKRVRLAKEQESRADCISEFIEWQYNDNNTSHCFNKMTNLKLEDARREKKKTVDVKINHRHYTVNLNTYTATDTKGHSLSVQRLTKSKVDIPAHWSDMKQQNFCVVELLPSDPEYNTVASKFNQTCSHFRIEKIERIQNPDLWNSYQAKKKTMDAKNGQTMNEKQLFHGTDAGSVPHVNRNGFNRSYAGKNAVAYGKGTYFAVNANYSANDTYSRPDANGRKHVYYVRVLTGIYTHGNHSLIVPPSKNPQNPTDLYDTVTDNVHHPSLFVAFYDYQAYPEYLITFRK

inhibition [1]	inhibition [2]	inhibition [3]	inhibition [4]	IC50 [5]	Structure (SMILES)
13%	4%	0%			O=C1CCCc2cc(C(=O)N3CCN(C(=O)CCc4nc5ccccc5[nH]c4=O)C[C@H]3CO)ccc21
0%	37%	0%	5%		O=C(NC[C@@H]1CCCN1C(=O)CCc1nc2ccccc2[nH]c1=O)c1ccc2c(c1)CCCC2=O
1%	15%	17%			CC[C@H]1CN(C(=O)COc2cccc3c2CCCC3=O)CCN1C(=O)CCc1nc2ccccc2[nH]c1=O
13%	12%	7%			O=C1CCCc2cc(C(=O)N3C[C@@H]4C[C@H]3CN4C(=O)CCc3nc4ccccc4[nH]c3=O)ccc21
0%	35%	6%	10%		O=C(COc1ccc2c(c1)CCCC2=O)NC[C@@H]1CCCN1C(=O)CCc1nc2ccccc2[nH]c1=O
17%	46%	0%		28 µM	O=C(CCc1nc2ccccc2[nH]c1=O)NCC(=O)N1CCN(C(=O)Nc2ccc3c(c2)C(=O)CCC3)CC1
15%	9%	12%			O=C1CCCc2c(OCC(=O)N3CCN(C(=O)CCc4nc5ccccc5[nH]c4=O)C[C@@H]3CO)cccc21
13%	10%	2%			O=C(CCc1nc2ccccc2[nH]c1=O)NCC(=O)N1CCN(C(=O)COc2cccc3c2CCCC3=O)CC1
11%	16%	27%			O=C(COc1ccc2c(c1)C(=O)CCC2)NC1CCN(C(=O)CCc2nc3ccccc3[nH]c2=O)CC1
